Bioassay records (PubChem)
MC4R ag barr: MC4R agonists recruiting beta-arrestin, primary screen, cell-based, luminescence, agonist arm of biased-ligand search; Melanocortin receptor 4 (Homo sapiens), P32245; U2OS MC4R beta-arrestin complementation; percent of melanotan II response, DMSO zero; activation, % at 8.9 µM; actives 0.98% (n = 360,000);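 active means activation above a per-plate cutoff, the mean activation of sample wells on that plate plus 3 SD, cut at about 8% in these data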
TLR4-MyD88 BLA: inhibitors of TLR4-MyD88 association in cells, primary screen, cell-based, HeLa CL3-4, BLA complementation, FRET ratio; AID 861, 2007; inhibition, % at 8.4 µM; HeLa CL3-4 TLR4/MyD88 BLA complementation; actives 0.18% (n = 200,000); Toll-like receptor 4 (Homo sapiens) + Myeloid differentiation primary response protein …; in the data active means inhibition above about 25%
Target sequence (O00206 whole entry, looked up): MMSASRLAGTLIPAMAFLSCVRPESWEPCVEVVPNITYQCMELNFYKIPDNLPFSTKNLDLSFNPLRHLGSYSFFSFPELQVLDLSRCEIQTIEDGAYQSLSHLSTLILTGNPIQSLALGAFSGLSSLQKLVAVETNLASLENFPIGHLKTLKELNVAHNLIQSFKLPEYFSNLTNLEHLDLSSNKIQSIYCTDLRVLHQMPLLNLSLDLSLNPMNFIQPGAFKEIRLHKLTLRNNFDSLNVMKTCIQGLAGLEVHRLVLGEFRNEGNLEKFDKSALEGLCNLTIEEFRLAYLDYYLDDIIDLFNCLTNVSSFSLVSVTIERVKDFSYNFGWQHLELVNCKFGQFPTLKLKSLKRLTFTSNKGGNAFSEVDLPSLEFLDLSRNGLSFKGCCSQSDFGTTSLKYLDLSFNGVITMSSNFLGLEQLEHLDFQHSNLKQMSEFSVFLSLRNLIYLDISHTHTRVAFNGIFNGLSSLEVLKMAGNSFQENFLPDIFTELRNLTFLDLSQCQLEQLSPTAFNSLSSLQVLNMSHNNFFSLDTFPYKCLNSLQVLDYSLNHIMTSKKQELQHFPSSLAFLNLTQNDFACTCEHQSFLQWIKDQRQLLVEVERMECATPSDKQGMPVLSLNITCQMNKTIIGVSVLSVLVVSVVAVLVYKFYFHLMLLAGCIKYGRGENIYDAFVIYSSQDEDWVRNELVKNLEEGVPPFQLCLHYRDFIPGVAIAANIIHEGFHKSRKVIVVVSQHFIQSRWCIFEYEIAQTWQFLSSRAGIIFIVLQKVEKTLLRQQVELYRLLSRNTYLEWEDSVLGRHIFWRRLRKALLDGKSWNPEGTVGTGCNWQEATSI
Target sequence (Q99836 whole entry, looked up): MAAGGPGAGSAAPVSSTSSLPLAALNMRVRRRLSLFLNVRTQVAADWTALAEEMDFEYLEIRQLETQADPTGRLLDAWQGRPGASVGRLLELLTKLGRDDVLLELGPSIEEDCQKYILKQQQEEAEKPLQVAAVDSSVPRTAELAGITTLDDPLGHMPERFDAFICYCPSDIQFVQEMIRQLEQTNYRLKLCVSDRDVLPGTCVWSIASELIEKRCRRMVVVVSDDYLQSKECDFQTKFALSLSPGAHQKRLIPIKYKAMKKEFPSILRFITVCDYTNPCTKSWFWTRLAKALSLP
MC4R antag cAMP: MC4R antagonists of cAMP signaling, primary screen, cell-based, TR-FRET, antagonist arm of biased-ligand search; Melanocortin receptor 4 (Homo sapiens), P32245; MC4R-expressing cells, MTII-stimulated cAMP, LANCE TR-FRET; inhibition, % at 6.5 µM; actives 0.48% (n = 360,000); AID 540295, 2011;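 active means inhibition above its plate's cutoff, the mean of tested wells on that plate plus 3 SD, cut at about 29% in these data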
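system = U2OS cells with stable human MC4R expression | also added = Melanotan II challenge after compound preincubation | dosing = one concentration, 6.5 µM nominal | incubation = compound 30 min, challenge 1 h, detection 1 h | measured by = TR-FRET with Eu-cAMP and labeled anti-cAMP, 671 nm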
TLR9-MyD88 inh: inhibitors of TLR9-MyD88 association in cells, primary screen, cell-based, CHO, BLA complementation, fluorescence | CCF4 FRET ratio | inhibition, % at 4.98 µM | actives 0.21% (n = 340,000) | Toll-like receptor 9 (Homo sapiens) + Myeloid differentiation primary response protein …;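 active means inhibition above the mean over all tested compounds plus 3 SD, cut at about 21% in these data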
NOD2-RIPK2 inh: NOD2-RIPK2 binding disruptors in cells, primary screen, fluorescence, CHO cells, BLA complementation; Receptor-interacting serine/threonine-protein kinase 2 (Homo sapiens), O43353; CCF4 ratio; inhibition, % at 4.98 µM; actives 0.38% (n = 360,000); in the data active means inhibition above about 21%
NTR1 ag: agonists of human NTR1, primary screen, imaging, U2OS cells, beta-arrestin-GFP, high content. actives 0.17% (n = 330,000). AID 493036, 2011. activation, % at 20 µM. Neurotensin receptor type 1 (Homo sapiens), P30989. NTR1-U2OS beta-arrestin-GFP spot imaging, agonist mode;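 active means activation at or above 40% of the spot to cytoplasm intensity ratio, with at least 20 cells analyzed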
U2OS cAMP counter: nonselective cAMP signaling inhibitors, parental cells, counter-screen for MC4R biased antagonist project, cell-based, TR-FRET, U2OS, forskolin, triplicate | shares compounds with MC4R antag cAMP | LANCE TR-FRET | inhibition, % at 6.5 µM | actives 26% (n = 1,600) | AID 602193, 2012;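 active means mean inhibition over triplicates above the low-control well mean plus 3 SD, set per campaign, cut at about 13% in these data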;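 further: signal is single emission at 671 nm which falls as cellular cAMP rises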
MC4R antag conf: MC4R cAMP antagonists, retest, confirmation, cell-based, TR-FRET | shares compounds with MC4R antag cAMP | MC4R-expressing cells, MTII-stimulated cAMP | inhibition, % at 6.5 µM | actives 27% (n = 1,600); in the data active means inhibition above about 29%
Each line names hits and unclear results; the compound was inactive in the other large screens (follow-up assays come after a bar, where shown). This is a sample that favours compounds with a hit; in the whole collection about 1.9% have one here.

COc1ccc(C(NC(=O)c2c(F)c(F)c(F)c(F)c2F)c2ccccc2)cc1 (stereo not drawn)	MC4R antag cAMP 72.2 | U2OS cAMP counter 56.9 | MC4R antag conf 87.9
Cc1cccc(C(=O)NC2=NCCS2)c1	MC4R antag cAMP 33.3 | U2OS cAMP counter inactive | MC4R antag conf inactive
CC(=O)OCCNc1cc(SCc2ccco2)c2nonc2c1[N+](=O)[O-]	none (no result: NTR1 ag)
Cc1cc(C)c(/C=N/n2c(C)cc(C)c(C#N)c2=O)c(C)c1	MC4R antag cAMP 29.3 | U2OS cAMP counter inactive | MC4R antag conf inactive
CC(C)CCNC(=O)C1CCC(CNS(=O)(=O)c2cccc3nsnc23)CC1 (stereo not drawn)	none (no result: TLR4-MyD88 BLA)
CCc1ccc(-c2c(C)sc(NC(C)=O)c2C(N)=O)cc1	none
COc1ccc(/C=C/C(=O)c2ccccn2)cc1	none
CC(=O)Nc1cc(-c2cccc(C(=O)NCCO)c2)cn2c(-c3ccc(F)c(Cl)c3)cnc12	none (no result: TLR4-MyD88 BLA, TLR9-MyD88 inh, NTR1 ag)
COc1ccc(-c2cc(-c3ccc(OC)cc3)c(C#N)c(SC)n2)cc1	none
COc1ccc(CCN(Cc2cccs2)S(=O)(=O)c2ccc(S(=O)(=O)N3CCCCCC3)cc2)cc1OC	none
O=c1ccc(Cl)n[nH]1	none (no result: TLR4-MyD88 BLA)
O=C(OCc1ccccc1)N1CCC2CC1c1ccc(N3CCN(Cc4ccc5c(c4)OCO5)CC3)cc12 (stereo not drawn)	none (no result: MC4R ag barr, TLR4-MyD88 BLA, MC4R antag cAMP, TLR9-MyD88 inh, NTR1 ag)
Cc1cc2nc(CSc3ccc(Cl)cc3)cc(=O)n2[nH]1	MC4R antag cAMP 29.3 | U2OS cAMP counter inactive | MC4R antag conf inactive
Cc1ccc(NC2=C(CC(=O)O)C(c3ccccc3)N(c3ccc(C)cc3)C2=O)cc1 (stereo not drawn)	MC4R antag cAMP 30.9 | U2OS cAMP counter inactive | MC4R antag conf inactive
CC1CCCC(NC(=O)COC(=O)COc2ccc(C#N)cc2)C1C (stereo not drawn)	MC4R antag cAMP 36 (no result: TLR4-MyD88 BLA) | U2OS cAMP counter inactive | MC4R antag conf inactive
CCc1nnc(NC(=S)Nc2ccccc2)s1	none
COc1cccc(-c2nc(C(N)=O)c3[nH]c(=O)n(-c4cccc(Cl)c4)c3n2)c1OC	none
O=C(O)c1ccccc1C(=O)Nc1ccccc1NC(=O)c1ccccc1C(=O)O	none (no result: TLR4-MyD88 BLA, TLR9-MyD88 inh)
CC(C)OCCCNC(=O)c1ccccc1NC(=O)C1=CSCCO1	none (no result: TLR4-MyD88 BLA)
CCOC(=O)CCC(NC(=O)c1ccccc1C(=O)NC(CCC(=O)OCC)C(=O)OCC)C(=O)OCC (stereo not drawn)	MC4R antag cAMP 28.6 | U2OS cAMP counter inactive | MC4R antag conf inactive
Cc1cc(C)n2nc(C(=O)NNC(=O)c3ccc(Cl)cc3)nc2n1	MC4R antag cAMP 36 (no result: TLR4-MyD88 BLA) | U2OS cAMP counter inactive | MC4R antag conf inactive
CCOC(=O)C1=C(c2ccccc2)NC(=O)NC1c1cc(Cl)c(O)c(OC)c1 (stereo not drawn)	none
NC(=NCCc1ccccc1)NS(=O)(=O)c1ccc2ccccc2c1	none
NC(=O)CSc1nnc(NC(=O)C23CC4CC(CC(C4)C2)C3)s1	none (no result: TLR4-MyD88 BLA)
COc1ccc(CC(=O)Nc2cc3oc4ccccc4c3cc2OC)cc1	MC4R antag cAMP 29.4 | U2OS cAMP counter inactive | MC4R antag conf inactive
O=C(CCN1C(=O)/C(=C/c2cccs2)SC1=S)Nc1ccc(C(=O)O)cc1	none (no result: TLR4-MyD88 BLA)
COc1cccc(C2=NOC(C(=O)Nc3ccc4c(c3)OCO4)C2)c1OC (stereo not drawn)	none (no result: TLR4-MyD88 BLA)
N/C(=N\OC(=O)c1ccc(Cl)c([N+](=O)[O-])c1)c1ccccc1	MC4R antag cAMP 44.2 (no result: TLR4-MyD88 BLA) | U2OS cAMP counter 22.4 | MC4R antag conf 36.0
O=C(Nc1cc(C(F)(F)F)ccc1N1CCOCC1)c1c(F)c(F)c(F)c(F)c1F	MC4R antag cAMP 29.5 | U2OS cAMP counter 15.7 | MC4R antag conf 45.8
Cc1ccc(S(=O)(=O)n2cccc2/C=C/[N+](=O)[O-])cc1	MC4R antag cAMP 38.2 (no result: TLR4-MyD88 BLA, NTR1 ag) | U2OS cAMP counter inactive | MC4R antag conf inactive
Cc1cc(C)c(NC(=O)NC(=O)C(Cl)(Cl)Cl)c(C)c1	none
O=C(Nc1nc2ccccc2[nH]1)c1ccc(Cl)c(S(=O)(=O)N2CCCC2)c1	MC4R antag cAMP 29.0 | U2OS cAMP counter inactive | MC4R antag conf inactive
N#Cc1ccsc1NC(=O)c1ccc(Cl)c([N+](=O)[O-])c1	MC4R antag cAMP 35.6 (no result: TLR4-MyD88 BLA) | U2OS cAMP counter inactive | MC4R antag conf inactive
COc1ccc(N2CCN(C(=O)NCc3ccc(OC)c(Cl)c3)CC2)cc1	MC4R antag cAMP 31.3 | U2OS cAMP counter inactive | MC4R antag conf inactive
COc1cc(C(=S)N2CCOCC2)ccc1OC(=O)c1ccc([N+](=O)[O-])cc1[N+](=O)[O-]	MC4R antag cAMP 37.3 (no result: TLR4-MyD88 BLA) | U2OS cAMP counter inactive | MC4R antag conf inactive
Cc1ccccc1CNC(=O)Nc1ccc(Cl)cc1	none (no result: TLR4-MyD88 BLA)
CCOc1ccccc1NC(=O)c1nc(S(=O)(=O)Cc2ccccc2)ncc1Cl	MC4R antag cAMP 32.6 (no result: TLR4-MyD88 BLA) | U2OS cAMP counter inactive | MC4R antag conf inactive
COc1ccc(C(C(=O)NC(C)(C)C)N(C(=O)CCC(=O)Nc2cc(C)on2)c2ccccc2F)cc1 (stereo not drawn)	MC4R antag cAMP 30.1 (no result: TLR4-MyD88 BLA) | U2OS cAMP counter inactive | MC4R antag conf inactive
O=C(O)c1ccccc1C(=O)c1cccc2c(Br)cccc12	MC4R antag cAMP active (no result: TLR4-MyD88 BLA, NTR1 ag) | U2OS cAMP counter active | MC4R antag conf active
COc1cc(/C=N/Nc2cc(C)nc(NS(=O)(=O)c3ccc(C)cc3)n2)ccc1O	none (no result: NTR1 ag)
Cc1cc2c(cc1S(=O)(=O)N1CCN(c3cccc(C(F)(F)F)c3)CC1)OCC(=O)N2	none (no result: TLR4-MyD88 BLA)
